Hits are enriched below; roughly 2.1% of the tested compounds scored in any of these assays.
IEC-6 tox: IEC-6 cytotoxicity, counter-screen for KLF5 inhibitors; luminescence viability; actives 0.78% (n = 290,000); inhibition, % at 5 µM; AID 1825; in the data active = inhibition above about 22%;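 note: 0% = plate median of test compound wells and 100% = cytotoxic reference compound wells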
BaF3 parental: parental Ba/F3 viability inhibition as JAK2V617F counter-screen. CellTiter-Glo ATP luminescence. inhibition, % at 5.6 µM. actives 1.1% (n = 220,000). AID 1486;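 active = inhibition above a per-campaign cutoff, the mean inhibition of all tested compounds plus 3 SD, cut at about 27% in these data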;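 note: 0% = DMSO wells and 100% = JAK Inhibitor I control wells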
MT stabilizer: microtubule stabilization, imaging screen | HeLa tubulin immunostaining HCS, 24 h; share of cells brighter than vehicle mean+2SD | % tubulin-high responders, % at 10 µM | actives 0.83% (n = 200,000);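 active = plate Z-score above 3 for both tubulin-high and condensed-nucleus cell shares, with cell loss under 80%, at 10 µM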;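 note: anti alpha tubulin signal scored within the nucleus-defined area of each cell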
KLF5 inhibitor: kruppel-like factor 5 inhibition. DLD-1 KLF5 promoter-luciferase reporter, luminescence. inhibition, % at 5 µM. actives 0.23% (n = 290,000);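 active = inhibition above a per-plate limit of that plate's mean compound inhibition plus 3 SD, cut at about 60% in these data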;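 note: 0% = DMSO wells and 100% = LY294002 at 200 µM; higher means less KLF5 promoter-driven luciferase light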
bCat nuc transl: beta-catenin nuclear translocation modulation | HeLa beta-catenin nuclear translocation, immunofluorescence imaging | nuclear translocation activity, % at 5 µM | actives 0.3% (n = 190,000) | AID 1665;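 active = nuclear translocation activity above 50% at 5 µM, with a well cell count of 50 or more; inconclusive = wells under 50 cells across six images, flagged as toxic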;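 note: per-cell ratio of nuclear to cytoplasmic median beta-catenin stain intensity; plate controls were DMSO negative control for no effect and GSK-3 inhibitor IX positive control for full effect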
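Test system: HeLa cells, endogenous beta-catenin; Compound: single 5 µM dose plus 0.02–20 µM confirmation series; Times: compound exposure 24 h at 37°C; Signal: fluorescence imaging of beta-catenin antibody stain plus DAPI; Read-out: % activation, nuclear-to-cytoplasmic median beta-catenin signal ratio per cell.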
Ba/F3 V617F tox: lowers viability of Ba/F3 cells expressing EpoR and JAK2V617F. ATP luminescence. inhibition, % at 5.6 µM. actives 1.1% (n = 220,000). AID 1446;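 active = inhibition above the campaign mean plus 3 SD over all tested compounds, cut at about 24% in these data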;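 note: cytokine-independent growth of Ba/F3 cells driven by EpoR plus mutant JAK2; 0% = DMSO-treated cells and 100% = JAK inhibitor I control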
The depositor's hits bear a star.

What do the screens show for `Cc1ccc(C(=O)NNC(=O)C2CCN(c3ncccn3)CC2)cc1`?
IEC-6 tox: 1.6; KLF5 inhibitor: -38.0

What do the screens show for `Cn1nc(C(C)(C)C)cc1C(=O)NCc1ccc(N2CCCC2=O)cc1`?
IEC-6 tox: 10.7; BaF3 parental: 93.3*; MT stabilizer: 3.7; KLF5 inhibitor: 9.9; bCat nuc transl: -1.0; Ba/F3 V617F tox: 57.8*

How did CCCOc1ccc(OCCSc2nnc(N)s2)cc1 do in these assays?
IEC-6 tox: 5.0; BaF3 parental: 40.4*; MT stabilizer: 2.1; KLF5 inhibitor: -107.0; bCat nuc transl: 2.8; Ba/F3 V617F tox: 23.5*

Results for Cc1ccccc1N1C(=O)CC2(CCCC2)CC1=O ?
IEC-6 tox: 7.0; BaF3 parental: 44.8*; MT stabilizer: 1.1; KLF5 inhibitor: -34.1; bCat nuc transl: -1.6; Ba/F3 V617F tox: 8.1

Results for CCOc1ccc(NC(=NCc2ccc3c(c2)OCO3)SC2CC(=O)N(c3ccc(OCC)cc3)C2=O)cc1 (centres undefined) ?
IEC-6 tox: 2.0; BaF3 parental: 0.7; MT stabilizer: 25.3*; KLF5 inhibitor: -31.4; bCat nuc transl: 0.2; Ba/F3 V617F tox: -0.4

Results for CCc1nnc(NC(=O)c2cccc(C(=O)Nc3nnc(CC)s3)n2)s1 ?
IEC-6 tox: 93.2*; BaF3 parental: 11.5; MT stabilizer: 4.9; KLF5 inhibitor: 53.8; bCat nuc transl: 0.0; Ba/F3 V617F tox: 2.6

What do the screens show for `Cn1c(-c2ccc3c(c2)OCO3)cnc1NCc1cccc(O)c1`?
IEC-6 tox: -1.2; BaF3 parental: 90.4*; MT stabilizer: 2.6; KLF5 inhibitor: -15.4; bCat nuc transl: 2.7; Ba/F3 V617F tox: 3.1

What do the screens show for `COc1ccc(C(=O)NC(=S)Nc2ccc(CN3CCOCC3)cc2)cc1Br`?
IEC-6 tox: 8.9; KLF5 inhibitor: -14.2

Results for CCn1c(=O)cc(SCC(=O)NCc2ccc(C)cc2)c2ccccc21 ?
IEC-6 tox: 3.1; BaF3 parental: 3.4; MT stabilizer: 31.2*; KLF5 inhibitor: -15.1; bCat nuc transl: -0.2; Ba/F3 V617F tox: 2.2

Results for COc1ccc(-c2c[n+](CC(=O)c3ccccc3)c3n2CCCCC3)cc1 ?
IEC-6 tox: -2.5; BaF3 parental: 59.6*; KLF5 inhibitor: -26.6; bCat nuc transl: 0.4; Ba/F3 V617F tox: 48.4*

How did O=C(/C=C/c1ccc(O)c(O)c1)c1ccccc1O do in these assays?
IEC-6 tox: 16.9; BaF3 parental: 40.0*; KLF5 inhibitor: -117.0; bCat nuc transl: 10.8; Ba/F3 V617F tox: 84.4*

How did O=C(CSc1nnc(COc2ccc(Cl)cc2)o1)N1c2ccccc2CCc2ccccc21 do in these assays?
IEC-6 tox: 11.7; BaF3 parental: 46.3*; MT stabilizer: 2.4; KLF5 inhibitor: -19.7; bCat nuc transl: 1.1; Ba/F3 V617F tox: 24.8*

Results for COC(=O)c1ccccc1NC(=O)C1CC(=O)N(c2ccc(C)cc2)C1 (centres undefined) ?
IEC-6 tox: -5.4; BaF3 parental: 53.7*; MT stabilizer: 6.7; KLF5 inhibitor: -37.0; bCat nuc transl: 2.5; Ba/F3 V617F tox: -1.5

Results for C[C@@H](C(=O)Nc1nc(-c2ccccn2)cs1)N1C(=O)C2CCCCC2C1=O (some centres undefined) ?
IEC-6 tox: -0.7; BaF3 parental: 0.1; MT stabilizer: 2.5; KLF5 inhibitor: -41.5; bCat nuc transl: -4.2; Ba/F3 V617F tox: -3.4

What do the screens show for `Cc1cc(-c2cccs2)c(C#N)c(=S)[nH]1`?
IEC-6 tox: -3.0; BaF3 parental: 63.3*; KLF5 inhibitor: -1.3; bCat nuc transl: 2.1; Ba/F3 V617F tox: 19.8

How did COc1ccc(C)cc1NC(=O)c1ccccc1N(C)S(=O)(=O)c1ccccc1 do in these assays?
IEC-6 tox: -4.3; KLF5 inhibitor: -45.2

How did Cc1ccc(N2C(=O)N(Cc3ccccc3C)c3ccccc3S2(=O)=O)cc1 do in these assays?
IEC-6 tox: 2.8; BaF3 parental: 5.7; MT stabilizer: 2.0; KLF5 inhibitor: -31.8; bCat nuc transl: 0.3; Ba/F3 V617F tox: 0.6

How did O=C(CN1CCN(c2ccccc2Cl)CC1)NC1CCCc2ccccc21 (centres undefined) do in these assays?
IEC-6 tox: -2.1; BaF3 parental: 3.4; MT stabilizer: 2.8; KLF5 inhibitor: 2.7; bCat nuc transl: -0.2; Ba/F3 V617F tox: 1.9

How did CN1CCc2c(sc(NC(=O)Cc3ccccc3)c2C(N)=O)C1 do in these assays?
IEC-6 tox: 3.8; KLF5 inhibitor: -15.6

Assay outcomes deposited in PubChem BioAssay by several laboratories.
